Results gathered from unrelated publications.
TYK2 JH2: Non-receptor tyrosine-protein kinase TYK2, JH2 (TYK2, Homo sapiens, UniProt P29597)
TYK2 JH1: Non-receptor tyrosine-protein kinase TYK2, JH1 (TYK2, Homo sapiens, UniProt P29597)
TYK2: Non-receptor tyrosine-protein kinase TYK2 (TYK2, Homo sapiens, UniProt P29597)

Cc1cnc(Nc2ccc(C(=O)N3CCC(N4CCCC4)CC3)cc2)nc1-c1cc2ccccc2s1  remaining binding (TYK2 JH2; binding, competition with immobilised ligand; 1 µM): 0%
CNC(=O)[C@@H]1CC[C@@H](n2c(-c3ccc4cnccc4c3)nc3ccc(C(=O)NCc4cccc(C(N)=O)c4)cc32)C1  remaining binding (TYK2 JH2; binding, competition with immobilised ligand; 1 µM): 100%
O=C(c1ccc(Nc2ncc(Cl)c(-c3ccc(Cl)s3)n2)cc1)N1CCC(N2CCCC2)CC1  remaining binding (TYK2 JH1; binding, competition with immobilised ligand; 1 µM): 25%
O=c1nc(-c2ccccn2)sc2ccccc12  remaining binding (TYK2 JH2; binding, competition with immobilised ligand; 1 µM): 98%
O=C(Nc1c[nH]nc1C(=O)NC1CCNCC1)c1cc(F)cc(F)c1  remaining binding (TYK2 JH1; binding, competition with immobilised ligand; 1 µM): 100%
CN(C)c1nccc(-c2cnc3ncccn23)n1  remaining binding (TYK2; binding; 1 µM): 82%
CN(C)c1ncnc(-c2ccc3nc(Nc4cc(CN5CCN(C(=O)CC(F)(F)F)CC5)ccn4)[nH]c3c2)c1Cl  remaining binding (TYK2 JH2; cell-free assay, competition with immobilised ligand; 1 µM): 77%
c1cncc(-c2cccc(Nc3nccc(NC4CCCCC4)n3)c2)c1  remaining binding (TYK2 JH2; binding, competition with immobilised ligand; 10 µM): 3.8%
COc1cnc(Nc2cccc(S(N)(=O)=O)c2)nc1N1CCN(c2ccccc2)CC1  remaining binding (TYK2 JH1; binding, competition with immobilised ligand; 1 µM): 53%
F[C@@H]1CCN(c2nccc(-c3cnn4ncccc34)n2)C1  remaining binding (TYK2; binding; 1 µM): 100%
CCN1CCN(Cc2ccc(C(=O)Nc3ccc(C)c(Oc4ccc5c(c4)CC(=O)N5)c3)cc2C(F)(F)F)CC1  remaining binding (TYK2 JH1; binding, competition with immobilised ligand; 1 µM): 100%
c1ccc(N2CCN(Cc3nc4ccccc4[nH]3)CC2)nc1  remaining binding (TYK2 JH2; binding, competition with immobilised ligand; 1 µM): 100%
COc1ccnn2ncc(-c3ccnc(N(C)C)n3)c12  remaining binding (TYK2; binding; 1 µM): 68%
CCC(=N\O)/C(C)=C/c1ccc(F)cc1  remaining binding (TYK2 JH2; cell-free assay, competition with immobilised ligand; 1 µM): 73%
O=C(c1ccc(Nc2ncc(Cl)c(-c3cc4ccccc4s3)n2)cc1)N1CCC(N2CCCC2)CC1  remaining binding (TYK2 JH2; binding, competition with immobilised ligand; 1 µM): 0.1%
CCOC(=O)c1cc2cc(-c3cc(C(=O)NCc4ccc(C(=O)O)cc4)nn3C)ccc2[nH]1  remaining binding (TYK2 JH1; cell-free assay, competition with immobilised ligand; 0.1 µM): 90%
COc1ncc2cc3ccccc3nc2c1C#N  remaining binding (TYK2 JH2; cell-free assay, competition with immobilised ligand; 5 µM): 99%
Cc1nc(C2CCN(C(=O)c3ccc(OC(F)(F)F)cc3N)CC2)c2ncc(N3CCN(C)CC3)cc2n1  remaining binding (TYK2 JH2; cell-free assay, competition with immobilised ligand; 1 µM): 88%
C[C@@H]1CCN(c2nccc(-c3cnn4ncccc34)n2)C1  remaining binding (TYK2; binding; 1 µM): 66%
Cc1c[nH]c2nccc(Oc3c(F)cc(Nc4cc(Cl)nc(N)n4)cc3F)c12  remaining binding (TYK2 JH2; cell-free assay, competition with immobilised ligand; 0.1 µM): 89%
N[C@H]1CCN(c2nccc(-c3cnn4ncccc34)n2)C1  remaining binding (TYK2; binding; 1 µM): 78%
